Consider 32 compounds from ChEMBL document CHEMBL3112515, “Discovery of novel 6,7-disubstituted-4-phenoxyquinoline derivatives bearing 5-(aminomethylene)pyrimidine-2,4,6-trione moiety as c-Met kinase inhibitors” (Bioorg Med Chem, 2014).

A short description of experiment [1]: Cytotoxicity against human U87MG cells after 72 hrs by MTT assay. The following applies: U-87 MG. The experiment is classed as functional, cell-based, U-87MG ATCC. Summed up:
(§1)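 Cells were grown in MEM with 10% FBS and seeded at about 4×10^3 cells per well, then held 24 h at 37 °C in 5% CO2. Compounds were added and the cells cultured 72 h. MTT was added to 5 µg/mL final for 4 h at 37 °C, and the formazan was dissolved in DMSO. IC50 is the mean of three determinations.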
(In general: Tetrazolium dyes change colour on reduction, which living cells bring about.)

Experiment [2] in a line: Cytotoxicity against human MKN45 cells after 72 hrs by MTT assay. The following applies: MKN-45, 72 h.
For experiment [3], the system named is A549. Kind of experiment: Cytotoxicity against human A549 cells after 72 hrs by MTT assay. The experiment is classed as functional, cell-based. The following applies: A549, 72 h. In outline: as §1
The test system of experiment [4] is HT-29. The experiment is described as follows: Cytotoxicity against human HT-29 cells after 72 hrs by MTT assay. The following applies: HT-29, 72 h.
For experiment [5], the target named is Hepatocyte growth factor receptor (Homo sapiens, UniProt P08581). The experiment is described as follows: Inhibition of c-Met (unknown origin) using poly (Glu, Tyr) 4:1 after 30 mins by HTRF assay. For orientation: Time-resolved FRET reads energy transfer from a long-lived donor to a nearby acceptor.
Experiment [6] is described as follows: Cytotoxicity against human H460 cells after 72 hrs by MTT assay. The following applies: NCI-H460, 72 h.

As a reminder, the IC50 is the concentration at which inhibition is half-maximal. Low readings indicate higher potency, high ones lower potency. Turning to `COc1cc2c(Oc3ccc(N/C=C4\C(=O)NC(=O)N(c5ccc(F)c(Cl)c5)C4=O)cc3F)ccnc2cc1OCCCN1CCCC1`, the IC50 was found to be 0.68 µM in experiment [1]; 0.072 µM in experiment [2]; 0.19 µM in experiment [3]; 0.19 µM in experiment [4]; 0.00238 µM in experiment [5]; 0.054 µM in experiment [6].

Take `COc1cc2c(Oc3ccc(N/C=C4\C(=O)NC(=O)N(c5ccccc5C(F)(F)F)C4=O)cc3F)ccnc2cc1OCCCN1CCCC1`: the IC50 in experiment [2] is 1.4 µM; in experiment [4], 0.37 µM; in experiment [5], 0.00751 µM; in experiment [6] it was 0.36 µM.

Regarding `COc1cc(N2C(=O)NC(=O)/C(=C\Nc3ccc(Oc4ccnc5cc(OCCCN6CCCC6)c(OC)cc45)c(F)c3)C2=O)c(OC)cc1Cl`, the IC50 in experiment [1] is 2.8 µM; in experiment [2], 0.35 µM; in experiment [3], 0.38 µM; in experiment [4], 9.4 µM; in experiment [5] it was 0.0168 µM; in experiment [6] it was 0.71 µM.

For `COc1cc2c(Oc3ccc(N/C=C4\C(=O)NC(=O)N(c5ccccc5)C4=O)cc3F)ccnc2cc1OCCCN1CCOCC1`, the IC50 was 4.8 µM in experiment [1]; 0.31 µM in experiment [2]; 0.93 µM in experiment [3]; 0.35 µM in experiment [4]; 0.00457 µM in experiment [5]; 0.26 µM in experiment [6].

As to `COc1cc2c(Oc3ccc(N/C=C4\C(=O)NC(=O)N(c5ccc(C)cc5)C4=O)cc3F)ccnc2cc1OCCCN1CCOCC1`, the IC50 worked out at 8.5 µM in experiment [1]; 0.21 µM in experiment [2]; 0.11 µM in experiment [3]; 0.18 µM in experiment [4]; 0.00216 µM in experiment [5]; 0.061 µM in experiment [6].

On to `COc1cc2c(Oc3ccc(N/C=C4\C(=O)NC(=O)N(c5c(C)cccc5C)C4=O)cc3F)ccnc2cc1OCCCN1CCOCC1`, for which the IC50 in experiment [1] came out at 7.1 µM; in experiment [2], 5.5 µM; in experiment [3] it was 2.2 µM; in experiment [4] it was 0.14 µM; in experiment [5], 0.00303 µM; in experiment [6], 0.085 µM.

With `COc1cc2c(Oc3ccc(N/C=C4\C(=O)NC(=O)N(c5ccc(F)cc5)C4=O)cc3F)ccnc2cc1OCCCN1CCOCC1`, the IC50 in experiment [2] came to 0.74 µM; in experiment [4], 0.24 µM; in experiment [5], 0.00358 µM; in experiment [6], 0.12 µM.

For `COc1cc2c(Oc3ccc(N/C=C4\C(=O)NC(=O)N(c5ccc(F)cc5F)C4=O)cc3F)ccnc2cc1OCCCN1CCOCC1`, the IC50 in experiment [2] stood at 0.78 µM; in experiment [4] it was 0.56 µM; in experiment [5], 0.0124 µM; in experiment [6], 0.85 µM.

As for `COc1cc2c(Oc3ccc(N/C=C4\C(=O)NC(=O)N(c5ccc(F)c(Cl)c5)C4=O)cc3F)ccnc2cc1OCCCN1CCOCC1`, the 50% inhibitory concentration (IC50) in experiment [1] came to 0.58 µM; in experiment [2], 0.11 µM; in experiment [3], 0.27 µM; in experiment [4] it was 0.28 µM; in experiment [5] it was 0.00514 µM; in experiment [6], 0.12 µM.

For `COc1cc2c(Oc3ccc(N/C=C4\C(=O)NC(=O)N(c5ccccc5C(F)(F)F)C4=O)cc3F)ccnc2cc1OCCCN1CCOCC1`, the IC50 in experiment [2] came out at 18.4 µM; in experiment [4], 3.7 µM; in experiment [5], 0.0212 µM; in experiment [6], 2.3 µM.

Consider `COc1cc(N2C(=O)NC(=O)/C(=C\Nc3ccc(Oc4ccnc5cc(OCCCN6CCOCC6)c(OC)cc45)c(F)c3)C2=O)c(OC)cc1Cl`, for which the IC50 in experiment [2] worked out at 2.4 µM; in experiment [4], 1.3 µM; in experiment [5], 0.0328 µM; in experiment [6] it was 0.54 µM.

`COc1cc2c(Oc3ccc(N/C=C4\C(=O)NC(=O)N(c5ccccc5)C4=O)cc3F)ccnc2cc1OCCCN1CCN(C)CC1`: the IC50 is 0.52 µM in experiment [2], 0.19 µM in experiment [4], 0.00329 µM in experiment [5] and 0.29 µM in experiment [6].

Take `COc1cc2c(Oc3ccc(N/C=C4\C(=O)NC(=O)N(c5ccc(C)cc5)C4=O)cc3F)ccnc2cc1OCCCN1CCN(C)CC1`: the IC50 in experiment [1] was 3.2 µM; in experiment [2] it was 0.16 µM; in experiment [3], 0.43 µM; in experiment [4] it was 0.49 µM; in experiment [5], 0.00268 µM; in experiment [6] it was 0.07 µM.

With `COc1cc2c(Oc3ccc(N/C=C4\C(=O)NC(=O)N(c5c(C)cccc5C)C4=O)cc3F)ccnc2cc1OCCCN1CCN(C)CC1`, the IC50 in experiment [2] worked out at 0.45 µM; in experiment [4], 0.26 µM; in experiment [5], 0.00326 µM; in experiment [6] it was 0.17 µM.

For `COc1cc2c(Oc3ccc(N/C=C4\C(=O)NC(=O)N(c5ccc(F)cc5)C4=O)cc3F)ccnc2cc1OCCCN1CCN(C)CC1`, the IC50 in experiment [2] was found to be 0.12 µM; in experiment [3] it was 0.51 µM; in experiment [4], 0.31 µM; in experiment [5], 0.00315 µM; in experiment [6] it was 0.12 µM.

As for `COc1cc2c(Oc3ccc(N/C=C4\C(=O)NC(=O)N(c5ccc(F)cc5F)C4=O)cc3F)ccnc2cc1OCCCN1CCN(C)CC1`, the IC50 was found to be 1.6 µM in experiment [1]; 0.51 µM in experiment [2]; 0.38 µM in experiment [3]; 1.5 µM in experiment [4]; 0.00835 µM in experiment [5]; 1.17 µM in experiment [6].

Take `COc1cc2c(Oc3ccc(N/C=C4\C(=O)NC(=O)N(c5ccc(F)c(Cl)c5)C4=O)cc3F)ccnc2cc1OCCCN1CCN(C)CC1`: the IC50 worked out at 0.75 µM in experiment [1]; 0.066 µM in experiment [2]; 0.31 µM in experiment [3]; 0.15 µM in experiment [4]; 0.00315 µM in experiment [5]; 0.076 µM in experiment [6].

`COc1cc2c(Oc3ccc(N/C=C4\C(=O)NC(=O)N(c5ccccc5C(F)(F)F)C4=O)cc3F)ccnc2cc1OCCCN1CCN(C)CC1`: the IC50 in experiment [2] is 3.5 µM; in experiment [4] it was 7.3 µM; in experiment [5], 0.00814 µM; in experiment [6] it was 4.2 µM.

As for `COc1cc(N2C(=O)NC(=O)/C(=C\Nc3ccc(Oc4ccnc5cc(OCCCN6CCN(C)CC6)c(OC)cc45)c(F)c3)C2=O)c(OC)cc1Cl`, the IC50 stood at 0.48 µM in experiment [2], 7.7 µM in experiment [4], 0.0247 µM in experiment [5] and 1.8 µM in experiment [6].

In the case of `COc1cc2c(Oc3ccc(N/C=C4\C(=O)NC(=O)N(c5ccc(F)cc5)C4=O)cc3F)ccnc2cc1OCCCN1CCCCC1`, the IC50 is 0.48 µM in experiment [2], 0.14 µM in experiment [4], 0.00364 µM in experiment [5] and 0.16 µM in experiment [6].

In the case of `COc1cc2c(Oc3ccc(N/C=C4\C(=O)NC(=O)N(c5ccc(F)cc5F)C4=O)cc3F)ccnc2cc1OCCCN1CCCCC1`, the IC50 amounted to 3.9 µM in experiment [2], 0.42 µM in experiment [4], 0.00927 µM in experiment [5] and 1.1 µM in experiment [6].

For the compound `COc1cc2c(Oc3ccc(N/C=C4\C(=O)NC(=O)N(c5ccccc5C(F)(F)F)C4=O)cc3F)ccnc2cc1OCCCN1CCCCC1`, the IC50 in experiment [2] amounted to 0.1 µM; in experiment [4] it was 1.3 µM; in experiment [5], 0.0185 µM; in experiment [6], 0.93 µM.

On to `COc1cc(N2C(=O)NC(=O)/C(=C\Nc3ccc(Oc4ccnc5cc(OCCCN6CCCCC6)c(OC)cc45)c(F)c3)C2=O)c(OC)cc1Cl`, for which the IC50 turned out to be 1.97 µM in experiment [2], 2.6 µM in experiment [4], 0.0279 µM in experiment [5] and 1.2 µM in experiment [6].

For the compound `COc1cc2c(Oc3ccc(N/C=C4\C(=O)NC(=O)N(c5c(C)cccc5C)C4=O)cc3F)ccnc2cc1OCCCN1CCC(C)CC1`, the IC50 was 0.13 µM in experiment [2], 0.12 µM in experiment [4], 0.00283 µM in experiment [5] and 0.15 µM in experiment [6].

As for `COc1cc2c(Oc3ccc(N/C=C4\C(=O)NC(=O)N(c5ccc(F)cc5F)C4=O)cc3F)ccnc2cc1OCCCN1CCC(C)CC1`, the IC50 came out at 0.46 µM in experiment [2], 5.1 µM in experiment [4], 0.016 µM in experiment [5] and 0.26 µM in experiment [6].

In the case of `COc1cc2c(Oc3ccc(N/C=C4\C(=O)NC(=O)N(c5ccc(F)c(Cl)c5)C4=O)cc3F)ccnc2cc1OCCCN1CCC(C)CC1`, the IC50 in experiment [2] turned out to be 0.065 µM; in experiment [4], 0.15 µM; in experiment [5], 0.00482 µM; in experiment [6] it was 0.087 µM.

With `COc1cc2c(Oc3ccc(N/C=C4\C(=O)NC(=O)N(c5ccccc5C(F)(F)F)C4=O)cc3F)ccnc2cc1OCCCN1CCC(C)CC1`, the concentration for half-maximal inhibition (IC50) in experiment [2] came out at 0.31 µM; in experiment [4], 0.6 µM; in experiment [5], 0.0183 µM; in experiment [6] it was 0.38 µM.

`COc1cc(N2C(=O)NC(=O)/C(=C\Nc3ccc(Oc4ccnc5cc(OCCCN6CCC(C)CC6)c(OC)cc45)c(F)c3)C2=O)c(OC)cc1Cl`: the IC50 was 3.4 µM in experiment [1]; 0.46 µM in experiment [2]; 0.64 µM in experiment [3]; 0.63 µM in experiment [4]; 0.0192 µM in experiment [5]; 0.57 µM in experiment [6].

Take `COc1cc2c(Oc3ccc(N/C=C4\C(=O)NC(=O)N(c5ccccc5)C4=O)cc3F)ccnc2cc1OCCCN1CCCC1`: the IC50 in experiment [2] is 0.21 µM; in experiment [4], 0.2 µM; in experiment [5], 0.00336 µM; in experiment [6], 0.29 µM.

For `COc1cc2c(Oc3ccc(N/C=C4\C(=O)NC(=O)N(c5c(C)cccc5C)C4=O)cc3F)ccnc2cc1OCCCN1CCCC1`, the IC50 in experiment [1] was found to be 1.24 µM; in experiment [2] it was 0.9 µM; in experiment [3], 0.23 µM; in experiment [4], 0.12 µM; in experiment [5], 0.00235 µM; in experiment [6] it was 0.16 µM.

For `COc1cc2c(Oc3ccc(N/C=C4\C(=O)NC(=O)N(c5ccc(F)cc5)C4=O)cc3F)ccnc2cc1OCCCN1CCCC1`, the IC50 in experiment [2] is 1.2 µM; in experiment [4], 0.49 µM; in experiment [5], 0.00268 µM; in experiment [6] it was 0.62 µM.

As to `COc1cc2c(Oc3ccc(N/C=C4\C(=O)NC(=O)N(c5ccc(F)cc5F)C4=O)cc3F)ccnc2cc1OCCCN1CCCC1`, the IC50 stood at 2.8 µM in experiment [2], 0.71 µM in experiment [4], 0.0124 µM in experiment [5] and 0.24 µM in experiment [6].
